Converted amounts (≈) assume the structure as drawn.
How the values were obtained:
[1] = tested on: Aspergillus flavus; assay: In vitro evaluation of minimum inhibitory concentration against Aspergillus flavus 19; format: functional; conditions: Aspergillus flavus; read-out: MIC
Method in brief: (§1)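 Stocks are 800 μg/mL in 50% ethanol. Each plate gets 10 μL of inoculum at 10^5 cfu/mL. Incubation at 25 °C, 48 h for yeasts and 120 h for dermatophytes and molds. Organisms are ATCC strains or clinical isolates.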

[2] = tested on: Candida albicans; assay: Evaluation of In vitro antifungal activity against Candida albicans 60 by broth macro dilution method
[3] = tested on: Candida albicans; assay: Evaluation of In vitro antifungal activity against Candida albicans C52 by broth macro dilution method; format: functional
Method in brief: (§2)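 Yeast MIC and MFC by broth macrodilution per NCCLS M27-P in RPMI-1640 buffered with 0.165 M MOPS. Fluconazole in sterile water, other drugs in DMSO. C. parapsilosis ATCC 22019 is the reference strain in each run. MIC is the lowest concentration with turbidity ≤ the 80% inhibition standard. For MFC, 0.04 mL from clear tubes is plated on Sabouraud agar; MFC is the lowest concentration giving ≤1 colony.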

[4] = tested on: Cryptococcus neoformans; assay: Evaluation of In vitro antifungal activity against Cryptococcus neoformans 87 by broth macro dilution method; format: functional; method in brief: as §2
[5] = tested on: Mus sp.; assay: In vivo evaluation of % survival rate after peroral administration on 9th day at dose 0.5 mg/kg; format: functional; conditions: Mus sp., po
[6] = tested on: Pichia kudriavzevii; assay: Evaluation of In vitro antifungal activity against Candida krusei 70 by broth macro dilution method; format: functional; method in brief: as §2
[7] = tested on: Aspergillus niger; assay: In vitro evaluation of minimum inhibitory concentration against Aspergillus niger 18; format: functional; conditions: Aspergillus niger; read-out: MIC; method in brief: as §1
[8] = tested on: Candida albicans; assay: Evaluation of In vitro antifungal activity against Candida albicans ATCC 10231 by broth macro dilution method; format: functional; method in brief: as §2
[9] = tested on: Kluyveromyces marxianus; assay: Evaluation of In vitro antifungal activity against Candida pseudotropicalis ATCC 28838 by broth macro dilution method; format: functional; method in brief: as §2
[10] = tested on: Candida tropicalis; assay: Evaluation of In vitro antifungal activity against Candida tropicalis 50 by broth macro dilution method; format: functional; method in brief: as §2
[11] = tested on: Mus sp.; assay: In vivo evaluation of % survival rate after peroral administration on 3rd day at dose 0.5 mg/kg; format: functional; conditions: route oral
[12] = tested on: Candida tropicalis; assay: Evaluation of In vitro antifungal activity against Candida tropicalis 2.11 by broth macro dilution method; format: functional; method in brief: as §2
[13] = tested on: Candida albicans; assay: Evaluation of […] antifungal activity against Candida albicans 60 by broth macro dilution method; format: functional; method in brief: as §2
[14] = tested on: Mus sp.; assay: In vivo evaluation of % survival rate after peroral administration on 3rd day at dose 1 mg/kg; format: functional; conditions: Mus sp., po
[15] = tested on: Candida albicans; assay: Evaluation of In vitro antifungal activity against Candida albicans 76 by broth macro dilution method; format: functional; method in brief: as §2
[16] = tested on: Mus sp.; assay: In vivo evaluation of % survival rate after peroral administration on 5th day at dose 1 mg/kg; format: functional; conditions: Mus sp., po
[17] = tested on: Candida parapsilosis; assay: Evaluation of In vitro antifungal activity against Candida parapsilosis C74 by broth macro dilution method; format: functional; conditions: Lodderomyces parapsilosis; method in brief: as §2
[18] = tested on: Mus musculus; assay: In vivo evaluation of % survival rate after peroral administration on 7th day at dose 0.5 mg/kg; format: functional; conditions: Mus musculus, po
[19] = tested on: Candida parapsilosis; assay: In vitro evaluation of minimum inhibitory concentration against Candida parapsilosis 61; format: functional; conditions: Lodderomyces parapsilosis; read-out: MIC; method in brief: as §1
[20] = tested on: Mus sp.; assay: In vivo evaluation of % survival rate after peroral administration on 9th day at dose 1 mg/kg; format: functional; conditions: Mus sp., po
[21] = tested on: Candida albicans; assay: Evaluation of In vitro antifungal activity against Candida albicans C56 by broth macro dilution method; format: functional; method in brief: as §2
[22] = tested on: Candida albicans; assay: Evaluation of In vitro antifungal activity against Candida albicans 31 by broth macro dilution method; format: functional; method in brief: as §2
[23] = tested on: Pichia kudriavzevii; assay: In vitro evaluation of minimum inhibitory concentration against Candida krusei 70; format: functional; conditions: Pichia kudriavzevii; read-out: MIC; method in brief: as §1
[24] = tested on: Trichophyton benhamiae; assay: In vitro evaluation of minimum inhibitory concentration against Trichophyton mentagrophytes 23; format: functional, Arthroderma benhamiae; conditions: Trichophyton benhamiae; read-out: MIC; method in brief: as §1
[25] = tested on: Candida parapsilosis; assay: Evaluation of In vitro antifungal activity against Candida parapsilosis 2.07 by broth macro dilution method; format: functional; conditions: Lodderomyces parapsilosis; method in brief: as §2
[26] = tested on: Nannizzia gypsea; assay: In vitro evaluation of minimum inhibitory concentration against Microsporum gypseum 22; format: functional; conditions: Nannizzia gypsea; read-out: MIC; method in brief: as §1
[27] = tested on: Candida parapsilosis; assay: Evaluation of In vitro antifungal activity against Candida parapsilosis ATCC 141095 by broth macro dilution method; format: functional; conditions: Lodderomyces parapsilosis; method in brief: as §2
[28] = tested on: Trichophyton rubrum; assay: In vitro evaluation of minimum inhibitory concentration against Trichophyton rubrum 90; format: functional; conditions: Trichophyton rubrum; read-out: MIC; method in brief: as §1
[29] = tested on: Candida albicans; assay: Evaluation of In vitro antifungal activity against Candida albicans 406 by broth macro dilution method; format: functional; method in brief: as §2
[30] = tested on: Rattus norvegicus; assay: In vivo evaluation of antifungal activity against vaginal candidosis in rat at dose 0.25 mg/kg on 15th day; format: functional
Method in brief: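 Groups of 10 female Wistar rats given estradiol 25 mg/kg sc on day -5, infected intravaginally with C. albicans by sterile swab on day 0; infection confirmed on day 3 by swab culture (TSB, then Sabouraud agar). Oral dosing once daily on days 3, 4, 5; vehicle controls. Vaginal swabs cultured on days 10 and 15; read-out % cured (culture-negative).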

[31] = tested on: Pichia kudriavzevii; assay: Evaluation of In vitro antifungal activity against Candida krusei C64 by broth macro dilution method; format: functional; method in brief: as §2
[32] = tested on: Meyerozyma guilliermondii; assay: Evaluation of In vitro antifungal activity against Candida guilliermondii 26 by broth macro dilution method; format: functional; method in brief: as §2
[33] = tested on: Mus sp.; assay: In vivo evaluation of % survival rate after peroral administration on 5th day at dose 0.5 mg/kg; format: functional; conditions: route oral
[34] = tested on: Candida albicans; assay: Evaluation of In vitro antifungal activity against Candida albicans 2.01 by broth macro dilution method; format: functional; method in brief: as §2
[35] = tested on: Mus sp.; assay: In vivo evaluation of % survival rate after peroral administration on 7th day at dose 1 mg/kg; format: functional; conditions: Mus sp., po
[36] = tested on: Aspergillus fumigatus; assay: In vitro evaluation of minimum inhibitory concentration against Aspergillus fumigatus 33; format: functional; conditions: Aspergillus fumigatus; read-out: MIC; method in brief: as §1
[37] = tested on: Candida albicans; assay: In vitro evaluation of minimum inhibitory concentration against Candida albicans 76; format: functional; conditions: Candida albicans; read-out: MIC; method in brief: as §1
[38] = tested on: Cryptococcus neoformans; assay: Evaluation of In vitro antifungal activity against Cryptococcus neoformans 74 by broth macro dilution method; format: functional; method in brief: as §2
[39] = tested on: Microsporum canis; assay: In vitro evaluation of minimum inhibitory concentration against Microsporum canis 47; format: functional; conditions: Microsporum canis; read-out: MIC; method in brief: as §1
[40] = tested on: Candida parapsilosis; assay: Evaluation of In vitro antifungal activity against Candida parapsilosis C292 by broth macro dilution method; format: functional; conditions: Lodderomyces parapsilosis; method in brief: as §2
[41] = tested on: Meyerozyma guilliermondii; assay: In vitro evaluation of minimum inhibitory concentration against Candida guilliermondii 26; format: functional; conditions: Meyerozyma guilliermondii; read-out: MIC; method in brief: as §1
[42] = tested on: Nakaseomyces glabratus; assay: Evaluation of In vitro antifungal activity against Torulopsis glabrata 78 by broth macro dilution method; format: functional; method in brief: as §2

OC(Cn1cncn1)(Cn1cncn1)c1ccc(F)cc1F [FLUCONAZOLE]
MIC [1]: > 80 µg/mL | MFC [2]: > 64 µg/mL | MFC [3]: > 64 µg/mL | MIC [3]: 0.25 µg/mL (≈ 0.816 µM) | MFC [4]: > 64 µg/mL | MIC [4]: 8 µg/mL (≈ 26.1 µM) | survival at 0.5 mg/kg [5]: 10% | MFC [6]: > 64 µg/mL | MIC [6]: 32 µg/mL (≈ 104 µM) | MIC [7]: > 80 µg/mL | MFC [8]: > 64 µg/mL | MIC [8]: 2 µg/mL (≈ 6.53 µM) | MFC [9]: 32 µg/mL (≈ 104 µM) | MFC [10]: > 64 µg/mL | MIC [10]: 8 µg/mL (≈ 26.1 µM) | survival at 0.5 mg/kg [11]: 100% | MFC [12]: > 64 µg/mL | MIC [12]: 1 µg/mL (≈ 3.27 µM) | MIC [13]: 0.5 µg/mL (≈ 1.63 µM) | survival at 1 mg/kg [14]: 100% | MFC [15]: > 64 µg/mL | MIC [15]: 0.25 µg/mL (≈ 0.816 µM) | survival at 1 mg/kg [16]: 96% | MFC [17]: 2 µg/mL (≈ 6.53 µM) | MIC [17]: 0.25 µg/mL (≈ 0.816 µM) | survival at 0.5 mg/kg [18]: 20% | MIC [19]: 20 µg/mL (≈ 65.3 µM) | survival at 1 mg/kg [20]: 6% | MFC [21]: > 64 µg/mL | MIC [21]: 0.5 µg/mL (≈ 1.63 µM) | MFC [22]: > 64 µg/mL | MIC [22]: 0.25 µg/mL (≈ 0.816 µM) | MIC [23]: > 80 µg/mL | MIC [24]: > 80 µg/mL | MFC [25]: > 64 µg/mL | MIC [25]: 1 µg/mL (≈ 3.27 µM) | MIC [26]: > 80 µg/mL | MFC [27]: > 64 µg/mL | MIC [27]: 2 µg/mL (≈ 6.53 µM) | MIC [28]: > 80 µg/mL | MFC [29]: > 64 µg/mL | MIC [29]: 0.25 µg/mL (≈ 0.816 µM) | Cure rate [30]: 25% | MFC [31]: > 64 µg/mL | MIC [31]: 64 µg/mL (≈ 209 µM) | MIC [32]: 8 µg/mL (≈ 26.1 µM) | survival at 0.5 mg/kg [33]: 90% | MFC [34]: > 64 µg/mL | MIC [34]: 1 µg/mL (≈ 3.27 µM) | survival at 1 mg/kg [35]: 52% | MIC [36]: > 80 µg/mL | MIC [37]: 40 µg/mL (≈ 131 µM) | MFC [38]: 1 µg/mL (≈ 3.27 µM) | MIC [38]: 0.5 µg/mL (≈ 1.63 µM) | MIC [39]: > 80 µg/mL | MFC [40]: > 64 µg/mL | MIC [40]: 1 µg/mL (≈ 3.27 µM) | MIC [41]: 10 µg/mL (≈ 32.7 µM) | MFC [42]: > 64 µg/mL | MIC [42]: 32 µg/mL (≈ 104 µM)

Source: ChEMBL document CHEMBL1128448, “Synthesis and antifungal activity of new azole derivatives containing an N-acylmorpholine ring” (1995)
